Screen size: about 330,000 compounds; about 1,100 (0.33%) were called active. Shown is part of a subset that was picked to be rich in actives. Values without a mark were called inactive.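 Rule for the calls: active = mean inhibition over replicate wells above about 20% (limit read from the data); inactive = the rest.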
target: Ubiquitin carboxyl-terminal hydrolase isozyme L5 (Homo sapiens) (UniProt Q9Y5K5); experiment: inhibitors of human UCH37 deubiquitinase, primary screen, biochemical, Ub-AMC cleavage, fluorescence (AID 588478); details: purified proteasome/UCH37, Ub-AMC cleavage fluorescence; stronger effect = higher value; concentration not given here;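 note: 0% = compound-free wells with enzyme and 100% = wells lacking proteasome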
Sequence (Q9Y5K5 whole entry, looked up): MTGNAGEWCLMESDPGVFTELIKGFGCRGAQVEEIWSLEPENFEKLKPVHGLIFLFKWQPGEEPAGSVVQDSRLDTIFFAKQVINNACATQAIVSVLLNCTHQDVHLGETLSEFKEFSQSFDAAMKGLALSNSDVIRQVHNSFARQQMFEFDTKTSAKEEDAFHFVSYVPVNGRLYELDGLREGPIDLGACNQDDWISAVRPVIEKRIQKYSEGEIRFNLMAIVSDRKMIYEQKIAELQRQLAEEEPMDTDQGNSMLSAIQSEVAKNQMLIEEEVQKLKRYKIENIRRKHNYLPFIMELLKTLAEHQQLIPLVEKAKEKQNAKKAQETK
How it was run: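 Material: Human UCH37 enzyme supplied as purified proteasome complex | Schedule: 30 min preincubation with enzyme, 25 min cleavage at room temperature | Detection: AMC fluorescence 355/460 nm | Measure: % inhibition of Ub-AMC cleavage fluorescence | Controls: Wells without proteasome as full block, compound-free enzyme plus substrate as uninhibited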

In order of falling inhibition:
1. O=C1c2ccccc2-c2ncnc3c(N4CCOCC4)cc(N4CCOCC4)c1c23  17.7%
2. O=C1C=C(NS(=O)(=O)c2ccccc2)C(=O)c2ccccc21  16.2%
3. CCOc1cc(C=NNC(=O)C(N)=O)cc(Br)c1O  13.3%
4. CC(=NNC(=S)NC(C)C)c1ccc(Cl)s1  8.08%
5. CCN(CC)CCn1c2ccc(Cl)cc2c2nc(C)sc21  7.52%
6. COc1ccccc1N1CCN(N=C/C=C\c2ccccc2[N+](=O)[O-])CC1  7.46%
7. COc1ccc(C2/C(=C(/O)c3ccccc3)C(=O)C(=O)N2c2ncccn2)cc1OC (stereo unspecified)  7.11%
8. O=[N+]([O-])c1ccc(N(CCO)Cc2ccccc2)c([N+](=O)[O-])c1  6.59%
9. Cc1cc(N2C(=O)C(=O)/C(=C(/O)c3ccc(Cl)cc3)C2c2cccc(Br)c2)no1 (stereo unspecified)  6.56%
10. CCNC(=S)N=C(N)Nc1nc(C)c2cc(C)ccc2n1  6.4%
11. CCOC(=O)CNC(=O)N1c2ccccc2Sc2ccccc21  5.96%
12. Cc1ccc(N2C(=O)CC(Sc3ncn[nH]3)C2=O)cc1 (stereo unspecified)  5.88%
13. COc1ccc(OCC(=O)NN=C(C)CC(=O)Nc2ccc(OC)cc2[N+](=O)[O-])cc1  5.56%
14. COc1ccc(C=NNC(=O)CSc2ccccn2)cc1OC  5.41%
15. CCN1/C(=C\c2ccc3ccccc3[n+]2CC)Sc2cc(C)ccc21  4.94%
16. Cc1cc(C)n2nc(C(=O)NN=Cc3cccc(Cl)c3)nc2n1  4.88%
17. COc1ccc(CNC(=O)C2(CC3CC(c4ccccc4)=NO3)CCN(C(=O)c3cccc(O)c3)CC2)cc1 (stereo unspecified)  4.4%
18. Cc1cc(=O)n2nc(N3CCCC(C(=O)NCCC4=CCCCC4)C3)sc2n1 (stereo unspecified)  4.22%
19. COc1ccc(S(=O)(=O)NCCCc2ccccc2)cc1  4.02%
20. CCCCCCCNC(=O)C1(CC2CC(c3cccc(Br)c3)=NO2)CCN(C(=O)c2cc(OCC)c(OCC)c(OCC)c2)CC1 (stereo unspecified)  3.99%
21. CC(=N/N=C1/NC(=O)C(CC(=O)NCc2ccccc2)S1)C(C)C (stereo unspecified)  3.63%
22. COc1ccccc1Oc1ccc(N/C=C2/CCCC2=O)cc1  3.61%
23. O=C1C(Cl)=C(N2CCOCC2)C(=O)N1c1ccccc1  3.48%
24. CC(=NNC(=O)c1ccc2c(c1)OCO2)c1ccc(O)cc1  3.15%
25. CC(CC(=O)NCCc1ccccc1)=NNC(=O)COc1ccc(Br)cc1  3.08%
26. CC(=NNc1cc(N2CCOCC2)ncn1)c1ccccc1  2.94%
27. Cc1[nH]c2ccccc2c1C=NNC(=O)CCC(=O)NCc1ccccc1  2.82%
28. C(=NNc1nc(N2CCOCC2)nc(N2CCOCC2)n1)c1cccnc1  2.78%
29. CC(C)(C)c1ccc(OCc2ccc(C(=O)NN=C3CC4CC=CC34)cc2)cc1 (stereo unspecified)  2.62%
30. O=C(NN=Cc1cccnc1)c1cccc(N2CCCC2=O)c1  2.39%
31. Cc1nnc(NN=Cc2ccccn2)[nH]c1=O  1.91%
32. CC(=NNC(=O)c1cccc(NN=C(C)c2ccco2)c1)c1ccco1  1.7%
33. COC(=O)c1ccc(C=NNC(=O)CNc2cccc(C)c2)cc1  1.65%
34. O=C(NC1CCCCC1)c1ccc(-c2ccc(Cl)cc2)o1  1.6%
35. CON=CCc1oc(=O)c(NC(=O)c2ccccc2)cc1C(=O)OC  1.47%
36. O=[N+]([O-])c1ccc2c(c1)Nc1nc3ccccc3nc1N2  0.978%
37. CCCCCCC(=O)NN=CCc1ccccc1  0.89%
38. O=C(NC(Cc1c[nH]c2ccccc12)C(=O)NN=Cc1ccc(Br)cc1)c1cccs1 (stereo unspecified)  0.851%
39. Cc1ccc(S(=O)(=O)/N=S(\C)C(C)C)cc1 (stereo unspecified)  0.621%
40. CCN1C(=O)CSC1=NS(=O)(=O)c1ccc(Cl)cc1  -0.232%
41. Cc1cccc(C=NNC(=O)Cn2nccc2C)n1  -0.386%
42. Cc1ccccc1OCC(=O)NN=C1CCOc2c(C)cccc21  -0.822%
43. CN(CC(=O)Nc1ccc(F)cc1)C(=O)c1ccc(-c2ccc(Cl)cc2)o1  -0.892%
44. C=CCN1C(=O)c2ccc(C(=O)N3CCC(C(=O)OCC)CC3)cc2C1=O  -0.969%
45. O=C(Cc1ccccc1)NNC(=O)C1CCN(c2ncccn2)CC1  -5.78%
46. Cc1cccc(OCC(=O)NN=C/C=C/c2ccc3c(c2)OCO3)c1C  -10.5%
47. Nc1nnnn1N=Cc1cc(Cl)ccc1O  -10.7%
48. Cn1c(=O)n(C)c2cc(C=Nn3cnnc3)ccc21  -35.7%

In the case of `CCC(=O)/C=C1\Sc2ccccc2N1CC`, the inhibition is reported as 23.7% (active).
In the case of `COc1ccc(S(=O)(=O)/N=C2\C=C(NS(=O)(=O)c3ccccc3)C(=O)c3ccccc32)cc1`, the inhibition is reported as 39.6% (active).
`O=C(c1ccccc1)N1CCC(CC2CC(c3ccc(Cl)cc3)=NO2)(C(=O)NCC2CCCCC2)CC1` (stereo unspecified) was tested, and the inhibition was 22.5% (active).
For `O=C1Nc2ccc([N+](=O)[O-])cc2C1=Nc1cccc(CO)c1`, the inhibition was 55.8% (active).
In the case of `Cc1ccc(S(=O)(=O)N=C2C=C(Sc3ncn[nH]3)C(=O)c3ccccc32)cc1`, the inhibition is reported as 63.7% (active).
With `O=C1/C(=C\Nc2ccccc2)CCN1c1ncccn1` the inhibition was 21% (active).
For `c1coc(-c2nc3nc4ccccc4n3nc2-c2ccco2)c1`, the inhibition was 25.1% (active).
`CCN(CC)CCCC(C)n1c2nc(=O)[nH]c(=O)c-2nc2cc(Cl)ccc21` (stereo unspecified) was tested, and the inhibition was 76% (active).
In the case of `COC1=C(N2CCOCC2)C(=O)c2ccccc2C1=O`, the inhibition is reported as 33.9% (active).
For `Cc1cc(N2C(=O)C(=O)/C(=C(/O)c3ccccc3)C2c2cccc(Br)c2)no1` (stereo unspecified), the inhibition was 21.7% (active).
For `Cc1[nH][nH]c(=O)c1C(c1ccc(-c2ccc(Cl)cc2)o1)c1c(C)[nH][nH]c1=O`, the inhibition was 42.6% (active).
With `Oc1ccc(N=Nc2nccs2)c(O)c1` the inhibition was 24.4% (active).
`CC1CCCN(C(=O)c2ccc3c(c2)C(=O)N(CCC2=CCCCC2)C3=O)C1` (stereo unspecified) was tested, and the inhibition was 39.5% (active).
